Key:
Type in all cases: functional, cell-based
Jurkat = assay: Cytotoxicity against human Jurkat cells after 48 hrs by Cell titer Glo assay
In short: (§1)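 Cells grown in medium with 10% FBS and penicillin-streptomycin: DMEM for HeLa, MDA-MB231 and PC-3, RPMI for Jurkat. Compounds were taken from 20 mM DMSO stocks and serially diluted in medium at 37 °C. Cells were exposed for 48 h. Viability was read as ATP luminescence and normalized to untreated control (% viability). IC50 came from dose-response curve fits; each was run three times and given as mean ± SD.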

PC-3 = assay: Cytotoxicity against human PC3 cells after 48 hrs by Cell titer Glo assay; conditions: PC-3, 48 h; in short: as §1
HeLa = assay: Cytotoxicity against human HeLa cells after 48 hrs by Cell titer Glo assay; in short: as §1
MDA-MB-231 = assay: Cytotoxicity against human MDA-MB-231 cells after 48 hrs by Cell titer Glo assay; conditions: MDA-MB-231, 48 h; in short: as §1

| SMILES | IC50 (Jurkat) [µM] | IC50 (PC-3) [µM] | IC50 (HeLa) [µM] | IC50 (MDA-MB-231) [µM] |
| --- | --- | --- | --- | --- |
| CCCCCCCCCCCC[C@@H](O)[C@H]1CC[C@H]([C@H](O)CCCCC[C@@H](O)CCCCCCC2=C[C@H](C)OC2=O)O1 | 17.8 | 43.1 | 21 | 34.2 |
| CCCCCCCCCCCOC[C@H]1O[C@H](OCCCCCCCCCCCC[C@@H](O)CC2=C[C@H](C)OC2=O)[C@@H](O)[C@@H](O)[C@@H]1O | 10.1 | 32.6 | 15.2 | 21.2 |
| CCCCCCCCCCCOC[C@@H]1CC[C@H](O)[C@@H](OCCCCCCCCCCCC[C@@H](O)CC2=C[C@H](C)OC2=O)O1 | 10.7 | 28.7 | 13.9 | 21.8 |
| CCCCCCCCCCCO[C@H]1[C@@H](O)[C@@H](CO)O[C@@H](OCCCCCCCCCCCC[C@@H](O)CC2=C[C@H](C)OC2=O)[C@@H]1O | 78.2 | – | 50.3 | 73.5 |
| CCCCCCCCCCCOC[C@@H]1C[C@H](O)[C@H](O)[C@@H](OCCCCCCCCCCCC[C@@H](O)CC2=C[C@H](C)OC2=O)O1 | 19.7 | 52.8 | 23.3 | 36.7 |
| CCCCCCCCCCCOC[C@H]1O[C@H](OCCCCCCCCCCCC[C@@H](O)CC2=C[C@H](C)OC2=O)C[C@@H](O)[C@@H]1O | 13.3 | 44 | 16.3 | 16.8 |

From ChEMBL document CHEMBL2440044, “Synthesis and anti-tumor activity of carbohydrate analogues of the tetrahydrofuran containing acetogenins” (Bioorg Med Chem, 2013)
